Experimental data as given in paper PMC8240349 (Journal of Traditional and Complementary Medicine, 2021).
Read-outs that look alike come from different tables or passages of the source. Marks after values point to notes of the source that are not given here.

How the values were obtained:
[1] = rats, cited from earlier work
[2] = type: in vivo, human; details: for AUC0-t / AUC0-∞ / CL/F / MRT / Vz/F / t1/2z / tmax / λ / Cmax: median (range)
Outline: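 Healthy Thai adults took oral 1,000 mg AL extract capsules with 200 ml water, either once (group 1) or daily for 21 days (group 2), with 20 active recipients per group. Plasma atractylodin was measured by reversed-phase C18 HPLC (UV 340 nm, acetonitrile:water 70:30, 25 °C; LOQ 2.5 ng/ml). Cmax was read from observed data. t1/2z came from log-linear regression of at least the last three points. MRT was AUMC0-∞/AUC0-∞.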

[3] = test system: CCA; details: bioassay-guided activity; cited from earlier work
[4] = oral 40 g/kg body weight crude A. rhizoma
[5] = oral 40 g/kg body weight processed A. rhizoma
[6] = group 1, single 1,000 mg AL, all
[7] = group 1, single 1,000 mg AL, female
[8] = group 1, single 1,000 mg AL, male
[9] = group 2, daily 1,000 mg AL, day 1, all
[10] = group 2, daily 1,000 mg AL, day 1, female
[11] = group 2, daily 1,000 mg AL, day 1, male
[12] = group 2, daily 1,000 mg AL, day 21, all
[13] = group 2, daily 1,000 mg AL, day 21, female
[14] = group 2, daily 1,000 mg AL, day 21, male

In the case of `C/C=C/C#CC#C/C=C/c1ccco1` [atractylodin], the CL/F [1, 4] is given as 111 mL/min/kg, the “mean Cmax” value [1, 4] is given as 625 ng/mL and the “mean residence time (MRT)” value [1, 4] is given as 4.8 h. For the same molecule, the t1/2z [1, 4] was 2.38 h, the “time of Cmax” value [1, 4] was 2.2 h and the CL/F [1, 5] was 42.7 mL/min/kg. For the same molecule, the MRT [1, 5] was 7.06 h, the “mean Cmax” value [1, 5] was 2,299 ng/ml and the t1/2z [1, 5] was 5.13 h. The tmax [1, 5] was 0.33 h, the “plasma atractylodin after 6 h” value ([2]; all participants, both groups) was “undetectable” and the “observed Cmax, range” value ([2]; both groups, model-independent analysis) was 7.1 to 152.7 ng/mL. For the same molecule, the AUC0-t [2, 6] was 118.27 (72.47–169.90) ng.h/ml, the “AUC0-∞” value [2, 6] was 123.70 (75.13–176.96) ng.h/ml and the CL/F [2, 6] was 6.68 (4.46–13.70) l/kg/h. The MRT [2, 6] was 2.42 (1.74–3.11) h, the Vz/F [2, 6] was 11.45 (7.06–20.17) l/kg and the t1/2z [2, 6] was 1.13 (0.78–1.48) h. The tmax [2, 6] was 1 (0.75–1.5) h, the λ [2, 6] was 0.62 (0.47–0.89) /h and the AUC0-t [2, 7] was 122.67 (72.47–192.85) ng.h/ml. The “AUC0-∞” value [2, 7] was 128.13 (75.13–199.88) ng.h/ml, the CL/F [2, 7] was 6.87 (4.48–13.70) l/kg/h and the Cmax [2, 7] was 58.65 (42.50–96.80) ng/ml. For the same molecule, the MRT [2, 7] was 2.21 (1.70–3.74) h, the Vz/F [2, 7] was 12.11 (6.62–20.17) l/kg and the t1/2z [2, 7] was 1.18 (0.72–2.19) h. The tmax [2, 7] was 1.0 (0.75–1.0) h, the λ [2, 7] was 0.71 (0.37–0.92) /h and the AUC0-t [2, 8] was 142.14 (83.48–199.75) ng.h/ml. The “AUC0-∞” value [2, 8] was 146.88 (86.09–226.53) ng.h/ml, the CL/F [2, 8] was 6.29 (2.80–8.92) l/kg/h and the Cmax [2, 8] was 59.20 (41.80.50–99.30) ng/ml. The MRT [2, 8] was 2.42 (1.71–2.94) h, the Vz/F [2, 8] was 11.49 (8.35–56.42) ^a l/kg and the t1/2z [2, 8] was 1.23 (0.13–2.77) h. The tmax [2, 8] was 1.0 (0.75–2.0) h, the λ [2, 8] was 0.85 (0.29–1.10) /h and the “participants with atractylodin detected at 0.25 h” value ([2]; group 1, single 1,000 mg AL, 10 participants) was 50%. The AUC0-t [2, 9] was 93.06 (12.13–276.28) ng.h/ml, the “AUC0-∞” value [2, 9] was 112.2 (20.11–306.76) ng.h/ml and the CL/F [2, 9] was 7.33 (2.87–33.43) l/kg/h. For the same molecule, the Cmax [2, 9] was 47.10 (7.10–129.90) ng/ml, the MRT [2, 9] was 2.60 (1.58–5.17) h and the Vz/F [2, 9] was 12.75 (4.44–61.56) l/kg. For the same molecule, the t1/2z [2, 9] was 1.16 (0.63–3.75) h, the tmax [2, 9] was 1.0 (0.5–2.0) h and the λ [2, 9] was 0.60 (0.19–1.11) /h. The AUC0-t [2, 10] was 99.67 (42.88–276.28) ng.h/ml, the “AUC0-∞” value [2, 10] was 139.56 (70.21–248.22) ng.h/ml and the CL/F [2, 10] was 6.43 (2.87–15.00) l/kg/h. For the same molecule, the Cmax [2, 10] was 54.35 (16.10–129.90) ng/ml, the MRT [2, 10] was 2.66 (1.70–3.99) h and the Vz/F [2, 10] was 11.97 (4.44–37.88) l/kg. The t1/2z [2, 10] was 1.36 (0.85–1.75) h, the λ [2, 10] was 0.52 (0.40–0.82) /h and the AUC0-t [2, 11] was 82.88 (12.13–181.08) ng.h/ml. The “AUC0-∞” value [2, 11] was 92.40 (20.11–210.23) ng.h/ml, the CL/F [2, 11] was 8.38 (3.77–33.43) l/kg/h and the Cmax [2, 11] was 41.90 (7.10–67.20) ng/ml. The MRT [2, 11] was 2.47 (1.58–5.17) h, the Vz/F [2, 11] was 13.96 (6.73–61.56) l/kg and the t1/2z [2, 11] was 1.09 (0.63–3.75) h. The tmax [2, 11] was 1.0 (1.0–2.0) h, the λ [2, 11] was 0.64 (0.19–1.11) /h and the “participants with atractylodin detected at 0.5 h” value ([2]; group 2, daily 1,000 mg AL, day 1, 17 participants) was 85%. For the same molecule, the AUC0-t [2, 12] was 106.67 (40.42–259.81) ng.h/ml, the “AUC0-∞” value [2, 12] was 117.75 (48.73-269-21) ng.h/ml and the CL/F [2, 12] was 6.80 (2.95–14.82) l/kg/h. The Cmax [2, 12] was 46.95 (20.10–152.70) ng/ml, the MRT [2, 12] was 2.64 (1.58–4.54) h and the Vz/F [2, 12] was 12.85 (3.58–31.55) l/kg. For the same molecule, the t1/2z [2, 12] was 1.14 (0.80–2.17) h, the tmax [2, 12] was 1.0 (0.5–2.0) h and the λ [2, 12] was 0.61 (0.32–0.87) /h. For the same molecule, the AUC0-t [2, 13] was 118.05 (42.97–212.09) ng.h/ml, the “AUC0-∞” value [2, 13] was 145.54 (67.49–232.33) ng.h/ml and the CL/F [2, 13] was 5.93 (3.79–11.38) l/kg/h. The Cmax [2, 13] was 52.55 (20.10–152.70) ng/ml, the MRT [2, 13] was 2.61 (1.58–4.54) h and the Vz/F [2, 13] was 12.12 (5.11–31.55) l/kg. The t1/2z [2, 13] was 1.28 (0.80–2.17) h, the tmax [2, 13] was 1.0 (0.5–2.0) h and the λ [2, 13] was 0.54 (0.32–0.87) /h. The AUC0-t [2, 14] was 75.38 (40.42–259.81) ng.h/ml, the “AUC0-∞” value [2, 14] was 91.67 (48.73-269-21) ng.h/ml and the CL/F [2, 14] was 7.90 (2.95–14.82) l/kg/h. For the same molecule, the Cmax [2, 14] was 44.0 (22.0–107.0) ng/ml, the MRT [2, 14] was 2.64 (1.95–3.08) h and the Vz/F [2, 14] was 13.79 (3.58–22.13) l/kg. For the same molecule, the t1/2z [2, 14] was 1.08 (0.84–1.65) h, the tmax [2, 14] was 1.0 (1.0–2.0) h and the λ [2, 14] was 0.64 (0.42–0.82) /h. The “participants with atractylodin detected at 0.5 h” value ([2]; group 2, daily 1,000 mg AL, day 21, 19 participants) was 95%, the “plasma atractylodin level at 4 h” value ([2]; group 2, daily 1,000 mg AL, range) was 2.5 to 18.2 ng/mL and the “accumulation after multiple oral dosing” value ([2]; human plasma, multiple oral dosing for 21 days) was “no accumulation”. The “time by which atractylodin was cleared in plasma” value ([2]; most participants) was no more than 4 h and the “IC50, anti-CCA activity” value [3] was 20 to 25 µg/mL.
